Experiments:
Substance-P receptor = Substance-P receptor (Homo sapiens, UniProt P25103); test: Displacement of [125I] labeled substance P from human cloned NK1 receptor expressed in CHO cells; format: cell-based
Outline: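 Radioligand displacement assay: [¹²⁵I]-labelled substance P bound to cloned human NK1 receptor expressed in CHO cells, measured as the concentration giving IC50; mean ± SD of three determinations.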

Gerbil, jird [1] = test: Inhibition of GR-73632-induced foot tapping in gerbil at 3 mg/kg, po after 1 hr; format: functional, Meriones; parameters: Activity: scale not given: the % may be the effect or the level left; details: for ED50: Meriones, 1 h, read-out: ID50 (the source's name); for Activity: dose 3 mg/kg
Outline: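 Gerbils dosed orally 1 h before central challenge with the NK1 agonist GR73632, with foot-tapping scored. Plasma drug level at 1 h measured by LC–MS/MS after protein precipitation.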

[2] = biological target: Voltage-gated inwardly rectifying potassium channel KCNH2 (Homo sapiens, UniProt Q12809); test: Displacement of labeled MK-499 from cloned hERG channel expressed in HEK cells; format: cell-based, HEK293
Voltage-gated inwardly rectifying potassium channel KCNH2, sequence (Q12809 whole entry): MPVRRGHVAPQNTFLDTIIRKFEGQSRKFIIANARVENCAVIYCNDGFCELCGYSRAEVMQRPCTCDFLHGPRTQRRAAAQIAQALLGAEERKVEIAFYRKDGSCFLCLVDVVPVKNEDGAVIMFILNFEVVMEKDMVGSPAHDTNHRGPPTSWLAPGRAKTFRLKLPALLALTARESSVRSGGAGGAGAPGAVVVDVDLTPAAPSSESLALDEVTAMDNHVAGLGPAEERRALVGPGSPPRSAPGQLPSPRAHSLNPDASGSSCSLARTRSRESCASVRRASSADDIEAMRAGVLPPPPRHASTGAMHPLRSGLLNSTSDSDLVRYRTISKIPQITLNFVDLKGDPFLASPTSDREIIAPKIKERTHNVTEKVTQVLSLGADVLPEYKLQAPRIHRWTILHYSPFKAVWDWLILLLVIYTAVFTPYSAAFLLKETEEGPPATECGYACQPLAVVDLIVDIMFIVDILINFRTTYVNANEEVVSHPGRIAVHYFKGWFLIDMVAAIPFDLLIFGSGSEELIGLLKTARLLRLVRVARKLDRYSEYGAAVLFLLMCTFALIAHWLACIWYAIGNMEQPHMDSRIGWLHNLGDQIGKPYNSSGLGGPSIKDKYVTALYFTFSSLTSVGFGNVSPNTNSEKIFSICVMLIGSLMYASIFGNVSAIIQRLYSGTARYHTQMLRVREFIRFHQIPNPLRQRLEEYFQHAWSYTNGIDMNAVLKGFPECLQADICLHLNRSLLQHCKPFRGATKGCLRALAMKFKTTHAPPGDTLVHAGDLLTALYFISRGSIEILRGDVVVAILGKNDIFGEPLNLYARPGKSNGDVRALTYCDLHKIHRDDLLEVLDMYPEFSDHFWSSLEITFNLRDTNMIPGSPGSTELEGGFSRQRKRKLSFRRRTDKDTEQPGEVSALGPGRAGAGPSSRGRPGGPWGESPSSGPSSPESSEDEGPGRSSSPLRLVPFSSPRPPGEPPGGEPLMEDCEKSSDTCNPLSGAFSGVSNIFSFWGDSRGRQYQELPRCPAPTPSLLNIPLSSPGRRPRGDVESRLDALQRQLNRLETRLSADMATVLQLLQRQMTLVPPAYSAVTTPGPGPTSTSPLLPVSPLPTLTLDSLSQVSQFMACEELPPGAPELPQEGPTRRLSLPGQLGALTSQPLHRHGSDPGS

Gerbil, jird [3] = test: Inhibition of GR-73632-induced foot tapping in po dosed gerbil after 1 hr; format: functional; details: Meriones, read-out: ID50 (the source's name)
Outline: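 Gerbils dosed orally 1 h before central challenge with the NK1 agonist GR73632, with foot-tapping scored. […] Plasma drug level at 1 h measured by LC–MS/MS after protein precipitation.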

[4] = Clearance in rat; format: ADME, organism-based; details: in vivo
[5] = Half life in rat; format: ADME, organism-based; details: in vivo

Substance-P receptor, sequence (P25103 whole entry): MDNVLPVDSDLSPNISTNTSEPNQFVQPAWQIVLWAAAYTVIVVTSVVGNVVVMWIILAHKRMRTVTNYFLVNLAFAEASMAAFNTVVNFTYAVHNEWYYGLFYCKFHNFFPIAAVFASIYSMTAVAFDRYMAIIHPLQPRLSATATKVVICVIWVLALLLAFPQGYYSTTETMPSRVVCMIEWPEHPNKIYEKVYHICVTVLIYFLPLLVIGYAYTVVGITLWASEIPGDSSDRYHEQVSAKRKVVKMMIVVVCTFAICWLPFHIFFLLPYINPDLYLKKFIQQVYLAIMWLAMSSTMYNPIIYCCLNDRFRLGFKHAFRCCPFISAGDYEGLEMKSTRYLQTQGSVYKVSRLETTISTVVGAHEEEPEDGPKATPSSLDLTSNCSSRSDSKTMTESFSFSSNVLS

| SMILES | IC50 (Substance-P receptor) [nM] | Ki [2] [nM] | Activity (Gerbil, jird [1]) [%] | other results |
| --- | --- | --- | --- | --- |
| C[C@@H](O[C@H]1CCC(=O)N(C)C[C@@H]1c1ccc(F)cc1)c1cc(C(F)(F)F)cc(C(F)(F)F)c1 | 0.12 |  |  | ED50 (Gerbil, jird [1]): 0.64 mg/kg |
| C[C@@H]1C[C@H](O[C@H](C)c2cc(C(F)(F)F)cc(C(F)(F)F)c2)[C@@H](c2ccc(F)cc2)CC(=O)N1C | 0.49 | > 9000 | 8 |  |
| C[C@@H](O[C@H]1CCn2c(O)nnc2C[C@@H]1c1ccc(F)cc1)c1cc(C(F)(F)F)cc(C(F)(F)F)c1 | 0.22 | > 9000 |  | ED50 (Gerbil, jird [1]): 0.8 mg/kg |
| C[C@@H](O[C@H]1CCC(=O)NC[C@@H]1c1ccc(F)cc1)c1cc(C(F)(F)F)cc(C(F)(F)F)c1 | 0.14 | > 9000 |  | ED50 (Gerbil, jird [3]): 1.06 mg/kg; clearance [4]: 33 mL/min/kg; half-life [5]: 5.6 h |
| C[C@@H](O[C@H]1CCc2nccn2C[C@@H]1c1ccc(F)cc1)c1cc(C(F)(F)F)cc(C(F)(F)F)c1 | 0.28 |  | 4 |  |
| C[C@@H]1NC(=O)CC[C@H](O[C@H](C)c2cc(C(F)(F)F)cc(C(F)(F)F)c2)[C@H]1c1ccc(F)cc1 |  | > 9000 |  |  |
| C[C@@H]1C[C@H](O[C@H](C)c2cc(C(F)(F)F)cc(C(F)(F)F)c2)[C@@H](c2ccc(F)cc2)CN(C)C1=O |  |  | 5 |  |
| C[C@@H](O[C@H]1CCNC(=O)C[C@@H]1c1ccc(F)cc1)c1cc(C(F)(F)F)cc(C(F)(F)F)c1 | 0.64 | > 9000 | 0 |  |
| C[C@@H]1C[C@H](O[C@H](C)c2cc(C(F)(F)F)cc(C(F)(F)F)c2)[C@@H](c2ccc(F)cc2)CC(=O)N1 | 0.41 |  | 64 |  |
| C[C@@H](O[C@H]1CCn2ccnc2C[C@@H]1c1ccc(F)cc1)c1cc(C(F)(F)F)cc(C(F)(F)F)c1 |  | 1400 | 0 |  |
| C[C@@H](O[C@H]1CCN(C)C(=O)C[C@@H]1c1ccc(F)cc1)c1cc(C(F)(F)F)cc(C(F)(F)F)c1 | 0.53 | > 9000 |  |  |
| C[C@@H]1C[C@H](O[C@H](C)c2cc(C(F)(F)F)cc(C(F)(F)F)c2)[C@@H](c2ccc(F)cc2)CNC1=O | 0.23 | 2400 |  |  |
| C[C@@H](O[C@H]1CCC(=O)N(C)[C@@H](C)[C@@H]1c1ccc(F)cc1)c1cc(C(F)(F)F)cc(C(F)(F)F)c1 |  | 6700 |  |  |

— ChEMBL document CHEMBL1147801, “NK1 antagonists based on seven membered lactam scaffolds” (Bioorg Med Chem Lett, 2006)
